Calls of active or inactive are those of the source. No cut-off for these calls is given here.
How the values were obtained:
RAW264.7 [1] = test: Antiinflammatory activity in mouse RAW264.7 cells assessed as inhibition of LPS-induced nitric oxide production after 24 hrs by Griess assay; format: functional, cell-based; conditions: RAW264.7, 24 h
Summary of the method: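 Nitrite in medium read by Griess reagent (1% sulfanilamide, 0.1% naphthylethylenediamine in 5% phosphoric acid) mixed 1:1 with medium for 5 min. Absorbance at 550 nm, quantified against a sodium nitrite standard in culture medium.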

RAW264.7 [2] = test: Antiinflammatory activity in mouse RAW264.7 cells assessed as downregulation of LPS-induced iNOS mRNA expression at 2 uM incubated for 2 hrs prior to LPS challenge measured after 9 hrs by RT-PCR analysis; format: functional, cell-based
Summary of the method: (§1)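 Cells at 5 × 10^5/well, pretreated 2 h, then LPS 0.1 µg/mL for 9 h. Total RNA isolated with Trizol. 1 µg RNA reverse-transcribed with oligo dT primers. Amplicons run on 3% agarose gel, band intensity normalized to GAPDH. Means + S.D. of 3 experiments in triplicate.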

RAW264.7 [3] = test: Cytotoxicity against mouse RAW264.7 cells assessed as cell viability after 24 hrs by MTS assay; format: cell-based; conditions: RAW264.7, 24 h
Summary of the method: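 Cells seeded 5 × 10^4/well and exposed 24 h. MTS added, 1 h at 37 °C, absorbance read at 490 nm. Percent of control = Ab treated/Ab control × 100 (n = 3). IC50 is the concentration cutting absorbance by 50%, taken from the linear portion of the curve.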

RAW264.7 [4] = test: Antiinflammatory activity in mouse RAW264.7 cells assessed as inhibition of LPS-induced iNOS expression at 0.5 to 2 uM incubated for 2 hrs prior to LPS challenge measured after 24 hrs by Western blot analysis; format: functional, cell-based
Summary of the method: (§2)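 Cells at 5 × 10^5/well, pretreated 2 h, then LPS 0.1 µg/mL for 24 h. Lysed in RIPA and protein assayed by Bradford. 20–50 µg separated on 8–15% SDS-PAGE and blotted to PVDF. Probed for murine iNOS or COX-2, HRP secondary, ECL detection, densitometry. Means + S.D. of 3 experiments in triplicate.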

[5] = Induction of nitric oxide scavenging activity assessed as nitrite level at 10 uM at room temperature after 60 mins by Griess assay in presence of light and SNP; format: physicochemical; conditions: 1 h
Summary of the method: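 Sodium nitroprusside 2.5 mM in PBS incubated alone or with compound (10 µM) in light at room temperature for 60 min. Nitrite then measured by Griess reaction. 1400 W (10 µM) as comparator.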

RAW264.7 [6] = test: Antiinflammatory activity in mouse RAW264.7 cells assessed as inhibition of LPS-induced COX-2 expression at 0.5 to 2 uM incubated for 2 hrs prior to LPS challenge measured after 24 hrs by Western blot analysis; format: functional, cell-based; summary of the method: as §2
RAW264.7 [7] = test: Antiinflammatory activity in mouse RAW264.7 cells assessed as downregulation of LPS-induced TNFalpha expression incubated for 2 hrs prior to LPS challenge measured after 24 hrs by ELISA; format: functional, cell-based
Summary of the method: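 Cells seeded 5 × 10^5/well, pretreated 2 h with compound (0.5, 1.0, 2.0 or 5.0 µM), then LPS 0.1 µg/mL for 24 h. TNF-α measured in culture medium by ELISA kit. Means + S.D. of 3 separate experiments in triplicate.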

RAW264.7 [8] = test: Antiinflammatory activity in mouse RAW264.7 cells assessed as inhibition of LPS-induced iNOS expression incubated for 2 hrs prior to LPS challenge measured after 24 hrs by Western blot analysis; format: functional, cell-based; summary of the method: as §2
RAW264.7 [9] = test: Antiinflammatory activity in mouse RAW264.7 cells assessed as inhibition of LPS-induced COX-2 expression incubated for 2 hrs prior to LPS challenge measured after 24 hrs by Western blot analysis; format: functional, cell-based; summary of the method: as §2
[10] = target: Transcription factor p65 (Mus musculus) (UniProt Q04207); test: Inhibition of NFkappaB p65 nuclear translocation in LPS-stimulated mouse RAW264.7 cells after 24 hrs by DAPI staining-based laser confocal immunofluorescent microscopic analysis; format: cell-based
Transcription factor p65 (Mus musculus), sequence (Q04207 whole entry): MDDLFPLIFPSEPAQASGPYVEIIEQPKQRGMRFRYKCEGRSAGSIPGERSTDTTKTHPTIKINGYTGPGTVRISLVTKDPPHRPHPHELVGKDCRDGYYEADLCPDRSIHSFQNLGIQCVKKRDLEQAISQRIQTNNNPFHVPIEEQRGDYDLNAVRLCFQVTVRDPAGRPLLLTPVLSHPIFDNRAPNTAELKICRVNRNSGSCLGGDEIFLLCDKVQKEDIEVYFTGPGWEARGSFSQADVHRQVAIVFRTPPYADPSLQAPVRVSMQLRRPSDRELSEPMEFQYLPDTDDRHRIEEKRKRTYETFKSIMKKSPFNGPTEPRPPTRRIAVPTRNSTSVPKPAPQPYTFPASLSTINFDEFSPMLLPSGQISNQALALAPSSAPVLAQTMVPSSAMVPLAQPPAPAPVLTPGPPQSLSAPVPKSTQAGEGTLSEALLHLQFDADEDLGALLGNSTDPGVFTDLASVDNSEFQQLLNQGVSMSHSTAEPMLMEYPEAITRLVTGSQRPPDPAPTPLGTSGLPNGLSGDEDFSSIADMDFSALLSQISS
Summary of the method: (§3)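 Cells grown on glass coverslips 24 h, then given LPS 0.1 µg/mL and/or compound 0.5 µM. Fixed in 4% paraformaldehyde, permeabilized with 0.2% Triton X-100. Anti-p65 antibody applied 24 h, then Alexa 568 secondary 1 h. Nuclei stained with DAPI. Imaged by confocal microscopy.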

RAW264.7 [11] = test: Antiinflammatory activity in mouse RAW264.7 cells assessed as downregulation of LPS-induced iNOS mRNA expression incubated for 2 hrs prior to LPS challenge measured after 9 hrs by RT-PCR analysis; format: functional, cell-based; summary of the method: as §1
RAW264.7 [12] = test: Antiinflammatory activity in mouse RAW264.7 cells assessed as inhibition of LPS-induced MMP-9 expression incubated for 2 hrs prior to LPS challenge measured after 24 hrs by gelatin zymographic analysis; format: functional, cell-based
Summary of the method: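 Cells plated 16–18 h, then treated with LPS 0.1 µg/ml plus compound (0.5, 1.0, 2.0 µM). Medium collected at 24 h and concentrated. Run on 7.5% acrylamide gel containing 2 mg/ml gelatin. Gel renatured in Triton X-100, then buffer overnight at 37 °C, developed 16–18 h in Tris pH 7.5/NaCl/CaCl2. Coomassie stain. MMP-9 band scanned, expressed as % of control.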

[13] = target: T1, MAP kinase p38 (Mus musculus) (UniProt P47811+O08911+Q9WUI1+Q9Z1B7); test: Inhibition of p38 MAPK phosphorylation in mouse RAW264.7 cells at 0.5 to 2 uM by Western blot analysis; format: cell-based
Summary of the method: (§4)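 Cells at 5 × 10^5/well, pretreated 2 h, then LPS 0.1 µg/mL for 24 h. 15 µg lysate protein run on 8% SDS-PAGE. p38 and p-p38 detected by Western blot with densitometry. Relative density = p-p38/β-actin. Means + S.D. of 3 experiments in triplicate.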

[14] = target: T1, MAP kinase p38 (Mus musculus); test: Inhibition of p38 MAPK phosphorylation in LPS-induced mouse RAW264.7 cells incubated for 2 hrs prior to LPS challenge measured after 24 hrs by Western blot analysis; format: cell-based; summary of the method: as §4
RAW264.7 [15] = test: Antiinflammatory activity in mouse RAW264.7 cells assessed as inhibition of LPS-induced PGE2 production; format: functional, cell-based
RAW264.7 [16] = test: Antiinflammatory activity in mouse RAW264.7 cells assessed as inhibition of LPS-induced COX-2 expression at 0.5 uM incubated for 2 hrs prior to LPS challenge measured after 24 hrs by Western blot analysis; format: functional, cell-based; summary of the method: as §2
RAW264.7 [17] = test: Antiinflammatory activity in mouse RAW264.7 cells assessed as inhibition of LPS-induced iNOS expression at 0.5 uM incubated for 2 hrs prior to LPS challenge measured after 24 hrs by Western blot analysis; format: functional, cell-based; summary of the method: as §2
[18] = target: Transcription factor p65 (Mus musculus) (UniProt Q04207); test: Inhibition of NFkappaB p65 nuclear translocation in mouse RAW264.7 cells after 24 hrs by DAPI staining-based laser confocal immunofluorescent microscopic analysis; format: cell-based; summary of the method: as §3

## CC(=N)NCc1cccc(CN)c1 [1400W]
RAW264.7 [1]
  IC50: 200 nM
RAW264.7 [2]
  Activity: Active
RAW264.7 [3]
  IC50: 47500 nM
RAW264.7 [4]
  inhibition: Active
[5]
  Activity: Not Active
RAW264.7 [6]
  inhibition: Active

## COc1ccc(OC2=CC(=O)C(=O)c3ccccc32)cc1
RAW264.7 [1]
  IC50: 740 nM
RAW264.7 [7]
  Activity: Dose-dependent effect
RAW264.7 [8]
  inhibition: Dose-dependent effect
RAW264.7 [9]
  inhibition: Dose-dependent effect
[10]
  inhibition: Active
RAW264.7 [3]
  IC50: 31700 nM
RAW264.7 [11]
  Activity: Dose-dependent effect
RAW264.7 [12]
  inhibition: Dose-dependent effect
[13]
  inhibition: inactive
[5]
  Activity: Not Active
[14]
  inhibition: Dose-dependent effect

## COc1ccc(-c2nc3c4ccoc4c4ccccc4c3[nH]2)cc1
RAW264.7 [15]
  IC50: 47 nM

## O=C1C=C(Nc2ccccc2)c2ccccc2/C1=N/O
RAW264.7 [1]
  IC50: 630 nM
RAW264.7 [3]
  IC50: 1670 nM

## COc1ccc(OC2=CC(=O)/C(=N\O)c3ccccc32)cc1
RAW264.7 [1]
  IC50: 1290 nM
RAW264.7 [16]
  inhibition: Active
RAW264.7 [3]
  IC50: 20600 nM
[5]
  Activity: Not Active
RAW264.7 [17]
  inhibition: Active

## COc1ccc(NC2=CC(=O)/C(=N\O)c3ccccc32)cc1
RAW264.7 [1]
  IC50: 870 nM
RAW264.7 [3]
  IC50: 4690 nM

## Nc1ncnc2c1ncn2[C@@H]1O[C@H](CO)C[C@H]1O
[18]
  inhibition: Active

## COc1ccc(NC2=CC(=O)C(=O)c3ccccc32)cc1
RAW264.7 [1]
  IC50: 810 nM
RAW264.7 [3]
  IC50: 1840 nM

## CC1(C)CCC2=C(O1)c1ccccc1C(=O)C2=O [LAPACHONE]
RAW264.7 [1]
  IC50: 470 nM
RAW264.7 [7]
  Activity: Dose-dependent effect
RAW264.7 [8]
  inhibition: Dose-dependent effect
RAW264.7 [9]
  inhibition: Dose-dependent effect
RAW264.7 [3]
  IC50: 4060 nM
RAW264.7 [11]
  Activity: Dose-dependent effect
RAW264.7 [12]
  inhibition: Dose-dependent effect
[5]
  Activity: Not Active
[14]
  inhibition: Dose-dependent effect

## O=C1C=C(Oc2ccccc2)c2ccccc2C1=O
RAW264.7 [1]
  IC50: 850 nM
RAW264.7 [16]
  inhibition: Active
RAW264.7 [3]
  IC50: 28500 nM
[5]
  Activity: Not Active
RAW264.7 [17]
  inhibition: Active
